Source: ChEMBL document CHEMBL4118197, “The discovery and preclinical evaluation of BMS-707035, a potent HIV-1 integrase strand transfer inhibitor” (Bioorg Med Chem Lett, 2018)

Experiments:
[1] = target: Human immunodeficiency virus type 1 integrase (Human immunodeficiency virus 1, UniProt Q7ZJM1); test: Inhibition of HIV1 integrase strand transfer activity
[2] = Clearance in Sprague-Dawley rat at 1 mg/kg, iv after 4 hrs; format: ADME, organism-based; conditions: in vivo
In short: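 Male Sprague-Dawley rats given 1 mpk IV in PEG400/ethanol (90:10); blood sampled at 5 and 30 min and 1, 2 and 4 h post-dose; clearance from plasma profile.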

[3] = Aqueous solubility of the compound; format: physicochemical
In short: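 Aqueous solubility measured at pH 2.3, 6.1, 7.3 and 8.5, in µg/mL.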

Sequence of Human immunodeficiency virus type 1 integrase (Q7ZJM1 whole entry): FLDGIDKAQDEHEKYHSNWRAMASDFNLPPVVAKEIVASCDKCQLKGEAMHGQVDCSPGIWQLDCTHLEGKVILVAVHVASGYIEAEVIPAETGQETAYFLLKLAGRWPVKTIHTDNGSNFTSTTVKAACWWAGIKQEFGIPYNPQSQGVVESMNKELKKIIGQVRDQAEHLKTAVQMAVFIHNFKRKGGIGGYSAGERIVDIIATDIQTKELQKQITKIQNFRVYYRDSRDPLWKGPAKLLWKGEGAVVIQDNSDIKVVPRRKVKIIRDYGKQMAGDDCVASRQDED

IC50 [1] [nM]	clearance [2] [mL/min/kg]	solubility [3] [µg/mL]	SMILES
9	38		CC1(C)OCCn2c1nc(C(=O)NCc1ccc(F)cc1N1CCCCS1(=O)=O)c(O)c2=O
3	18	≤ 5	O=C(NCc1ccc(F)cc1)c1nc2n(c(=O)c1O)CCCC21CCCC1
5		≤ 5	O=C(NCc1ccc(F)cc1N1CCCCS1(=O)=O)c1nc2n(c(=O)c1O)CCCC21CCCC1
6		≤ 5	CN(C)S(=O)(=O)c1cc(F)ccc1CNC(=O)c1nc2n(c(=O)c1O)CCCC21CCCC1

The next lines start with the compound.

SMILES	IC50 [1] [nM]	clearance [2] [mL/min/kg]	solubility [3] [µg/mL]
CC1(C)OCCn2c1nc(C(=O)NCc1ccc(F)c(Cl)c1)c(O)c2=O	3		
CN(C)S(=O)(=O)c1c(CNC(=O)c2nc3n(c(=O)c2O)CCOC3(C)C)ccc(F)c1F	10	62	
Cc1cc(F)ccc1CNC(=O)c1nc2n(c(=O)c1O)CCOC2(C)C	2		
CC1(C)OCCn2c1nc(C(=O)NCc1ccc(F)cc1N1CCOCC1)c(O)c2=O	5	29	
